According to ChEMBL document CHEMBL4819099, “A biphenyl inhibitor of eIF4E targeting an internal binding site enables the design of cell-permeable PROTAC-degraders” (Eur J Med Chem, 2021):
One block for each compound: values may come before it. The source made the active and inactive calls. No cut-off for these calls is given here.

Tests used:
Protein cereblon = Protein cereblon (Homo sapiens, UniProt Q96SW2); test: Binding affinity to Cereblon in human Flp293T cells transfected with BRD4(BD2)-GFP fusion protein and mCherry reporter assessed as inhibition of dBET6-induced BRD4(BD2) degradation after 5 hrs fluorescence based analysis; type: cell-based
How it was run: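 Flp293T cells stably expressing BRD4_BD2-GFP plus mCherry reporter, seeded a day earlier in FluoroBrite DMEM/10% FBS; compounds in dose response co-dosed with 100 nM dBET6 (0.5% DMSO), 5 h. […] Lenalidomide positive control.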

HeLa = test: Cytotoxicity activity against human HeLa cells assessed as cell killing at 10 uM measured after 24 hrs by CellTiter Glo luminescence assay; type: functional
How it was run: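 HeLa cells in 4.5 g/L glucose DMEM, 10% FBS, 1% pen/strep, 5x10³ cells/well; medium replaced 24 h post-seeding with drug-containing medium at equal DMSO. CellTiter-Glo luminescence read, normalized to DMSO control; at least two experiments, triplicates.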

MM1.S [1] = test: Cytotoxicity against human MM1.S cells assessed as reduction in cell viability after 72 hrs by Cell specific bioluminescence imaging (CS-BLI) assay
MM1.S [2] = test: Cytotoxicity against human MM1.S cells assessed as reduction in cell viability after 48 hrs by Cell specific bioluminescence imaging (CS-BLI) assay
MCF7 [3] = test: Cytotoxicity against human MCF7 cells assessed as reduction in cell viability after 72 hrs by Cell specific bioluminescence imaging (CS-BLI) assay; conditions: MCF7, 72 h
MM1.S [4] = test: Cytotoxicity against human MM1.S cells assessed as reduction in cell viability after 24 hrs by Cell specific bioluminescence imaging (CS-BLI) assay
MCF7 [5] = test: Cytotoxicity against human MCF7 cells assessed as reduction in cell viability after 24 hrs by Cell specific bioluminescence imaging (CS-BLI) assay; conditions: MCF7, 24 h
MCF7 [6] = test: Cytotoxicity against human MCF7 cells assessed as reduction in cell viability after 48 hrs by Cell specific bioluminescence imaging (CS-BLI) assay; conditions: MCF7, 48 h
[7] = target: T1, Protein cereblon/Eukaryotic translation initiation factor 4E (Homo sapiens) (UniProt P06730+Q96SW2); test: Protac activity at CRBN/eIF4E in human HEK293T cells assessed as induction of intracellular eIF4E degradation at 0.1 to 10 uM measured after 24 hrs by Western blot analysis; type: cell-based; conditions: dose 0.1-10 µM
How it was run: (§1)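 HEK293T cells exposed either to 0.1-10 μM PROTAC for 24 h or to 1 μM PROTAC for 0.5 to 24 h, DMSO-treated cells alongside; eIF4E level assessed by immunoblotting.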

[8] = target: T1, Protein cereblon/Eukaryotic translation initiation factor 4E (Homo sapiens); test: Protac activity at CRBN/eIF4E in human HEK293T cells assessed as induction of eIF4E ubiquitination at 1 uM in presence of 26S proteasome inhibitor, Bortezomib by Western blot analysis; type: cell-based
How it was run: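 HEK293T cells incubated with 1 μM PROTAC plus 100 nM bortezomib; eIF4E ubiquitination compared with bortezomib-alone and DMSO-treated cells.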

[9] = target: T1, Protein cereblon/Eukaryotic translation initiation factor 4E (Homo sapiens); test: Protac activity at CRBN/eIF4E in human HEK293T cells assessed as induction of intracellular eIF4E degradation at 1 uM measured after 0.5 to 24 hrs by Western blot analysis; type: cell-based; conditions: time 0.5-24 hrs; how it was run: as §1
[10] = target: Protein cereblon/Sal-like protein 4 (Homo sapiens) (UniProt Q96SW2+Q9UJQ4); test: Protac activity at CRBN/SALL4 in human Kelly cells assessed as induction of SALL4 degradation by measuring downregulation of SALL4 protein expression at 1 uM measured after 5 hrs by proteomics analysis based LC-MS analysis; type: cell-based
How it was run: (§2)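 Kelly cells given 1 μM compound or DMSO (biological triplicate) for 5 h; urea/EPPS pH 8.5 lysis, 100 μg protein reduced, alkylated, digested, TMT-labelled, high-pH reverse-phase fractionated into 96 fractions; LC-MS over a 190 min 9-32% acetonitrile gradient with MS3-based TMT quantification with real-time search; change relative to DMSO.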

[11] = target: Protein cereblon/Zinc finger protein 827 (Homo sapiens) (UniProt Q96SW2+Q17R98); test: Protac activity at CRBN/ZNF827 in human Kelly cells assessed as induction of ZNF827 degradation by measuring downregulation of ZNF827 protein expression at 1 uM measured after 5 hrs by proteomics analysis based LC-MS analysis; type: cell-based; how it was run: as §2
[12] = target: T1, Protein cereblon/Eukaryotic translation initiation factor 4E (Homo sapiens); test: Protac activity at CRBN/eIF4E in human Kelly cells assessed as induction of eIF4E degradation by measuring downregulation of eIF4E protein expression at 1 uM measured after 5 hrs by proteomics analysis based LC-MS analysis; type: cell-based; how it was run: as §2
[13] = target: Protein cereblon/Zinc finger protein 692 (Homo sapiens) (UniProt Q96SW2+Q9BU19); test: Protac activity at CRBN/ZNF692 in human Kelly cells assessed as induction of ZNF692 degradation by measuring downregulation of ZNF692 protein expression at 1 uM measured after 5 hrs by proteomics analysis based LC-MS analysis; type: cell-based; how it was run: as §2
Protein cereblon/Zinc finger protein 692 (Homo sapiens), sequence (Q96SW2 whole entry, looked up): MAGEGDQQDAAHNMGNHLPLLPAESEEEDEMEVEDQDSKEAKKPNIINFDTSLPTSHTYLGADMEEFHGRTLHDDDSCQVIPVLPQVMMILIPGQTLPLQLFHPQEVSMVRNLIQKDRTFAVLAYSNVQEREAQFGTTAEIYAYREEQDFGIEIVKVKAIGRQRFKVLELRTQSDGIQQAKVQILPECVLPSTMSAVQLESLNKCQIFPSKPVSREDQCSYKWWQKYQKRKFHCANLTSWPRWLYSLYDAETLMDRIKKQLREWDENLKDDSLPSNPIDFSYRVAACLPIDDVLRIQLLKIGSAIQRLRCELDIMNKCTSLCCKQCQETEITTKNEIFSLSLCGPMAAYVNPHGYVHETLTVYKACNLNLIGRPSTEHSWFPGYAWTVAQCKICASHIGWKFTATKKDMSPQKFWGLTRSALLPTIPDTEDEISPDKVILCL
Protein cereblon/Zinc finger protein 692 (Homo sapiens), sequence (Q9BU19 whole entry, looked up): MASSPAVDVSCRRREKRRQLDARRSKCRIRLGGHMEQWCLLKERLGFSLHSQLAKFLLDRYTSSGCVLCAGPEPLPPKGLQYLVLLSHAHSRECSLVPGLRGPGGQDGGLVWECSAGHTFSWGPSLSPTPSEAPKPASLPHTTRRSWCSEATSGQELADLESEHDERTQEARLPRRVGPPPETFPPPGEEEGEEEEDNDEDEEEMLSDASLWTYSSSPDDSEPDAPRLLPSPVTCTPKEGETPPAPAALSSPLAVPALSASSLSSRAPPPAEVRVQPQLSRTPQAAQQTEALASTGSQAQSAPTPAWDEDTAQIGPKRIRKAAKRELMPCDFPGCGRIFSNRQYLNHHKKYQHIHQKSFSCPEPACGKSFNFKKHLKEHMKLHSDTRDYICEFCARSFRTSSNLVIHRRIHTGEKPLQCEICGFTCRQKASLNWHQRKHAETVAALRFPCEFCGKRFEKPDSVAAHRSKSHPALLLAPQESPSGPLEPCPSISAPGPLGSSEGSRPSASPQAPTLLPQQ

T1 sequence (P06730 whole entry, looked up): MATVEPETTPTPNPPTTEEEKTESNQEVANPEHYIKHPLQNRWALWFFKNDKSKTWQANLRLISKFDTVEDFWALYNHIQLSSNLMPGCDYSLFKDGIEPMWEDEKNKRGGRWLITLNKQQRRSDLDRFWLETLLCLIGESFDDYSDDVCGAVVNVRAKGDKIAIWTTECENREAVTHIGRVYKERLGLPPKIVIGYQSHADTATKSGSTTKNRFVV
T1 sequence (Q96SW2 whole entry, looked up): as the sequence (Q96SW2 whole entry, looked up) above
Protein cereblon, sequence (Q96SW2 whole entry, the tested form may be a part): as the sequence (Q96SW2 whole entry, looked up) above
Protein cereblon/Zinc finger protein 827 (Homo sapiens), sequence (Q17R98 whole entry, looked up): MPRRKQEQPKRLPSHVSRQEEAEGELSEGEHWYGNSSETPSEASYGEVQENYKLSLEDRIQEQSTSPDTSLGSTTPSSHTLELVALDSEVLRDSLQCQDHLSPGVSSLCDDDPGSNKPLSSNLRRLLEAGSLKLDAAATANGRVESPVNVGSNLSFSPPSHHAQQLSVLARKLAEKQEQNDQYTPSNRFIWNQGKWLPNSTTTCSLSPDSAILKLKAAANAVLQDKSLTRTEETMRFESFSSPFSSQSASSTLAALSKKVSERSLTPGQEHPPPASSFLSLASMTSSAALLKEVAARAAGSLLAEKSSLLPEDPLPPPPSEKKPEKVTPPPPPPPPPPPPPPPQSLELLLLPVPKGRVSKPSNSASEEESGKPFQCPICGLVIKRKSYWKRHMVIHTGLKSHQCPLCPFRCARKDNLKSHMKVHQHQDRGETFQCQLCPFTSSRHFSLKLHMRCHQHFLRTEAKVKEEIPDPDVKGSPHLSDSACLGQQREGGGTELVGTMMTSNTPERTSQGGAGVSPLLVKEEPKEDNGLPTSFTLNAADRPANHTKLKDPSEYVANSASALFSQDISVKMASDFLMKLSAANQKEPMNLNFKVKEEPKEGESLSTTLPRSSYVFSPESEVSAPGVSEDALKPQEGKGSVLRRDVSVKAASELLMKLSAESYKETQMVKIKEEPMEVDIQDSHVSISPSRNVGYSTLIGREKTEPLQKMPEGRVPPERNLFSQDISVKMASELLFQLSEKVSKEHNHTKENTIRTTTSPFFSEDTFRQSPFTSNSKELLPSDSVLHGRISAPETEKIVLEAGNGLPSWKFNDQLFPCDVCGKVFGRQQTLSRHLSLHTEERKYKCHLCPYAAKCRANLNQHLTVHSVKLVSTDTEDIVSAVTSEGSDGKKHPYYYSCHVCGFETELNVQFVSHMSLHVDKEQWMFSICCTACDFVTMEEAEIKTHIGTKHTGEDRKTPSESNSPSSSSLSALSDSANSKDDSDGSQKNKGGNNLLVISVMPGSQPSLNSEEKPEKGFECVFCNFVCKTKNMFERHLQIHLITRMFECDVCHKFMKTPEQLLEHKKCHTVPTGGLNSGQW
Protein cereblon/Zinc finger protein 827 (Homo sapiens), sequence (Q96SW2 whole entry, looked up): as the sequence (Q96SW2 whole entry, looked up) above
Protein cereblon/Sal-like protein 4 (Homo sapiens), sequence (Q96SW2 whole entry, looked up): as above
Protein cereblon/Sal-like protein 4 (Homo sapiens), sequence (Q9UJQ4 whole entry, looked up): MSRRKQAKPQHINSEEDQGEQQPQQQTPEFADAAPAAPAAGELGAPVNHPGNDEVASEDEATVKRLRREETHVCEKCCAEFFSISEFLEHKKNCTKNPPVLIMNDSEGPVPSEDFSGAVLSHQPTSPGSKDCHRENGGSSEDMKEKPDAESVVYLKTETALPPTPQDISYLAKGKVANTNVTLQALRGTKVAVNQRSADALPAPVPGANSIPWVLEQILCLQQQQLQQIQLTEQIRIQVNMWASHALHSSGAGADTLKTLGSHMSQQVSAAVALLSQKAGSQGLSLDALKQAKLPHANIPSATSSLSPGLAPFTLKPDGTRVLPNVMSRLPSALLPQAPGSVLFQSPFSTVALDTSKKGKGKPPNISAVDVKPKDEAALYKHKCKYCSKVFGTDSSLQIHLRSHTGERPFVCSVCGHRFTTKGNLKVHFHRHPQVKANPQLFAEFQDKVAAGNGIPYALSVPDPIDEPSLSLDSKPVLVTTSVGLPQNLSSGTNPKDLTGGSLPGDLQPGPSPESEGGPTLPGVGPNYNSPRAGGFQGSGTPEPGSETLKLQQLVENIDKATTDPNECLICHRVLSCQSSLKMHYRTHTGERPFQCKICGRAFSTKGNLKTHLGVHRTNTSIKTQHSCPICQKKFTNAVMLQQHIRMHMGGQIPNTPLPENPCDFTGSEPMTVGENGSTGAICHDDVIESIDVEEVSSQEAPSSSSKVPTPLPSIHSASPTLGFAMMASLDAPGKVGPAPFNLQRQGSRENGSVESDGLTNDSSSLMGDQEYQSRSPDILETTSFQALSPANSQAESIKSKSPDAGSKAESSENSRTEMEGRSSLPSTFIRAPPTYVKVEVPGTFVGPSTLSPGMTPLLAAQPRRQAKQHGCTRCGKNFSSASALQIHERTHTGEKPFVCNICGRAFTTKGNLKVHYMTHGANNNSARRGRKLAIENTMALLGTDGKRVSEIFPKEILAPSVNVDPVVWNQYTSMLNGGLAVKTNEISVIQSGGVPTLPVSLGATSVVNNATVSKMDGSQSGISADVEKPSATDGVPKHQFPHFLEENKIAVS

SMILES: C/C(=N\Nc1nc(-c2ccc(-c3ccccc3)cc2)cs1)C(=O)NCCCNc1cccc2c1C(=O)N(C1CCC(=O)NC1=O)C2=O (configuration not stated)
- Activity (HeLa): 50%

SMILES: O=C(O)C(Cc1ccccc1[N+](=O)[O-])=NNc1nc(-c2ccc(Cl)c(Cl)c2)cs1
- IC50 (MM1.S [1]): 15.6 µM
- IC50 (MM1.S [2]): 18.7 µM
- IC50 (MCF7 [3]): 35.1 µM
- IC50 (MM1.S [4]): 22.6 µM
- IC50 (MCF7 [5]): 71.2 µM
- IC50 (MCF7 [6]): 43.1 µM

SMILES: C/C(=N\Nc1nc(-c2ccc(Cl)c(Cl)c2)c(CC(=O)NCCNc2cccc3c2C(=O)N(C2CCC(=O)NC2=O)C3=O)s1)C(=O)OCOC(=O)C(C)(C)C (configuration not stated)
- IC50 (Protein cereblon): 20.7 µM
- Activity [7]: inactive
- Activity [8]: inactive
- Activity [9]: inactive

SMILES: C/C(=N\Nc1nc(-c2ccc(-c3ccccc3)cc2)cs1)C(=O)NCCCCNc1cccc2c1C(=O)N(C1CCC(=O)NC1=O)C2=O (configuration not stated)
- IC50 (Protein cereblon): 1.6 µM
- Activity [10]: Active
- Activity [11]: Active
- Activity [12]: inactive
- Activity [13]: Active

Further lines, with some results ahead:

- Activity (Protein cereblon; Flp-In-293): inactive
SMILES: O=C(COc1cccc2c1C(=O)N(C1CCC(=O)NC1=O)C2=O)NCCCCNC(=O)Cc1sc(N/N=C(\Cc2ccccc2[N+](=O)[O-])C(=O)O)nc1-c1ccc(Cl)c(Cl)c1 (configuration not stated)

- Activity [7]: inactive
- Activity [8]: inactive
- Activity [9]: inactive
SMILES: C/C(=N\Nc1nc(-c2ccc(-c3ccccc3)cc2)cs1)C(=O)NCCNc1cccc2c1C(=O)N(C1CCC(=O)NC1=O)C2=O (configuration not stated)
- Activity (HeLa): 50%

- IC50 (Protein cereblon): 13 µM
SMILES: O=C1CCC(N2C(=O)c3cccc(NCCCCNC(=O)/C(=N\Nc4nc(-c5ccc(-c6ccccc6)cc5)cs4)c4ccccc4[N+](=O)[O-])c3C2=O)C(=O)N1 (configuration not stated)
